# Assay outcomes (PubChem BioAssay)
# Compounds with a hit are over-represented: about 11% of the library has one in this group of screens.
# S1P3 agonist = activates the human S1P3 receptor. AID 373. actives 0.1% (n = 60,000). S1P3 NFAT-BLA reporter cells, agonism, FRET ratio; relative to 1 µM S1P, basal subtracted. activation, % at 4.5 µM;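 active = activation above the screen-wide mean plus 3 SD, cut at about 4.5% in these data, passing the limit was not always enough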
#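 Assay system: stable CHO line with human S1P3, Gα16, NFAT-BLA reporter; Detection: FRET β-lactamase substrate fluorescence, excitation 405 nm, 460/535 nm emission ratio, background-subtracted; Read-out: percent activation versus median 1 µM S1P response, basal-subtracted, per plate; Incubation: cells plated overnight, compound 4 h 37 °C, substrate 2 h RT.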
# M1 agonist = activates the M1 muscarinic receptor. CHO-M1 cells, Fluo-4 calcium fluorescence, agonist mode; stronger effect = higher value. B-score at 10 µM. actives 3% (n = 64,000);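 active = fluorescence rise, raw or as B-score row- and column-corrected plate score, outside the 99.7% band of its plate's samples, either direction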
# TNAP act DEA = activates human TNAP at intermediate phosphate acceptor concentration; P05186; purified TNAP, CDP-star luminescence, 100 mM DEA, 30 min; stronger effect = higher value; scale: 0 levamisole-inhibited, 1 vehicle-only enzyme; activation factor at 20 µM; 64,000 tested, under 10 active;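 active = activation factor of at least 2 at 20 µM, relative to controls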
# S1P1 ag pot = S1P1 (human) agonism or agonism potentiation; P21453; S1P1 CRE-bla cells, forskolin, beta-lactamase FRET, potentiator mode; S1P1 agonist co-added at EC20, 2 nM; 100% = saturating reference agonist, 0% = basal; activation, % at 9.5 µM; actives 0.57% (n = 56,000); AID 449;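 active = activation above a cutoff set at the mean activation of all tested compounds plus 3 SD, cut at about 54% in these data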;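 also: forskolin at 4 µM as EC80 and the EC20 agonist is SEW2871; 100% = SEW2871 at its EC100 plus forskolin at EC80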
# Target sequence (P21453 whole entry, looked up): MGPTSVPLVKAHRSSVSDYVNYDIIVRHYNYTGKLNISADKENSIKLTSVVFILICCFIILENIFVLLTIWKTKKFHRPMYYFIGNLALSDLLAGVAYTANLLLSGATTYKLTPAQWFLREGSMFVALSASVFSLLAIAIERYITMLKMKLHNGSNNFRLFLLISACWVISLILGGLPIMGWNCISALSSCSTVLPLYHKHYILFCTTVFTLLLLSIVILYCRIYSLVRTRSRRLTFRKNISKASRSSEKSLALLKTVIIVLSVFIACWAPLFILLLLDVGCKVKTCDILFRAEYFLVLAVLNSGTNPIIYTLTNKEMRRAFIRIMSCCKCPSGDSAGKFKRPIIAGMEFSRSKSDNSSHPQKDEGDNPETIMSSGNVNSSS
# M1 antag = antagonists of rat M1 muscarinic receptor; P08482; CHO-M1 cells, Fluo-4 calcium, ACh EC80 antagonist mode; stronger effect = lower value; AID 628; actives 3.4% (n = 64,000); B-score at 10 µM;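 active = calcium fluorescence response, raw or row-and-column corrected B-score, differing from the plate sample mean either way at a set confidence level, mostly lower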
# D1 allo mod = D1 dopamine receptor (human) allosteric modulation | B-score at 10 µM | actives 5.9% (n = 58,000) | P21728 | AID 641 | HEK293 D1, CRE-luciferase, dopamine EC30 potentiation; actives deviate in either direction;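 active = luminescence count or its row- and column-corrected plate score outside the 99.7% band of the plate's sample wells, on either side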
# M1 antag conf = M1 muscarinic receptor (rat) antagonism, confirmed; shares compounds with M1 antag; CHO-M1 cells, Fluo-4 calcium, ACh EC80 antagonism; stronger effect = lower value; calcium response (max-min fluorescence) at 10 µM; actives 43% (n = 1,700); AID 677;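 active = calcium response below the same-plate mean of wells given acetylcholine alone at its 80%-effect dose, minus 3 SD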;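 also: raw fluorescence intensity difference in arbitrary instrument units and not normalized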
# mGluR4 antag = selectivity test for M1 antagonists: human mGluR4 receptor; shares compounds with M1 antag; CHO-mGluR4 calcium flux, Fluo-4 fluorescence, glutamate EC80; stronger effect = lower value; fluorescence response (max-min) at 10 µM; actives 0.9% (n = 1,700);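 active = fluorescence response below the plate's average for near-maximal glutamate wells, less 3 SD of those wells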;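 also: raw unnormalized fluorescence span taken in the window right after glutamate addition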
# Starred values were filed as active, the others as inactive; · = no result shown.
SMILES,S1P3 agonist,M1 agonist,TNAP act DEA,S1P1 ag pot,M1 antag,D1 allo mod,M1 antag conf,mGluR4 antag
CSCCC(NC(=O)c1ccc(C)o1)C(=O)O (stereo not given),-1,0.15,0.9,-1,-0.14,-0.21,·,·
Cc1ccc(S(=O)(=O)N2CCCC2C(=O)O)cc1 (stereo not given),0,0.13,0.9,16,0.39,-0.79,·,·
COc1ccc(OCC(O)CN2C(=O)NC(C)(C)C2=O)cc1 (stereo not given),-4,0.00061,1,-9,0.51,·,·,·
CCCCn1c(C(C)NC(=O)CCC)nc2ccccc21 (stereo not given),-1,0.63,1,-17,-4.1*,0.6,555,228
CCOC(=O)c1snc(C(=O)NC2CCCCC2)c1N,-1,0.24,0.9,19,-2.7*,0.38,641,206
O=C(Cn1nnc2ccccc21)NC1CCCCC1,0,0.56,1.1,-33,0.0098,0.58,·,·
COC(=O)C1=CN(C2CC2)C=C(C(=O)OC)C1c1ccc(C(=O)OC)cc1,1,-0.58,1.2,-16,-5.9*,1.4,188*,183
CCOC(=O)c1c(C2COc3ccccc3O2)csc1NC(=O)c1ccco1 (stereo not given),0,0.63,0.9,·,-0.071,0.46,·,·
Nc1nc2ccccc2n1/N=C/c1ccc(Br)cc1,0,-1,0.7,-22,-6.7*,0.023,707,220
O=C1CC(O)(C(F)F)Oc2ccc3ccccc3c21 (stereo not given),-1,-0.78,0.9,15,-2.6*,1.2,600,271
O=C(c1ccc2nc(N3CCCCC3)sc2c1)N1CCN(Cc2ccc3c(c2)OCO3)CC1,0,-2.1,1,-1,-0.95*,-1,366,219
CCc1nnc(NC2=NCCC2)s1,-2,-0.39,1,0,-0.88,-1.2,·,·
CCN1CCN(c2ccc(NC(=O)c3cccnc3)cc2Cl)CC1,1,-0.86,1,-4,-3.6*,-1.3,460*,190
CCOc1cc(N2CCOCC2)c(OCC)cc1NC(=O)CSc1cccc[n+]1[O-],0,0.9,0.9,-17,-2.1,-0.026,·,·
Cn1c(SC/C=C/c2ccccc2)nnc1-c1ccco1,-1,-0.7,0.8,6,-0.084,-1,·,·
Cn1c(C(=O)N2CCCC(C(=O)NCCc3ccccc3)C2)cc2sccc21 (stereo not given),-1,-1.1,1,-9,-6.1*,-0.48,328*,248
O=S(=O)(O)c1nnc2sc3ccccc3n12,1,-0.46,0.8,10,0.015,0.33,·,·
O=C(Cn1cnc2ccccc2c1=O)NCCC(=O)N1CCN(c2ccccc2)CC1,0,0.42,0.9,1,-0.42,-0.12,·,·
CCOC(=O)C1CCN(c2nc3cc(OC)ccc3cc2C#N)CC1,0,0.61,0.9,1,-0.47,-0.035,·,·
O=C1CC(SCCO)C(=O)N1c1ccc(Oc2ccccc2)cc1 (stereo not given),0,0.02,0.9,·,-2.7*,-0.73,597,252
O=C(COc1ccc(-n2cnnn2)cc1)NCCc1ccc(F)cc1,0,0.39,0.9,-32,-0.3,0.59,·,·
CSc1nc2sc3c(c2c(=O)n1C1CCCCC1)CCN(C)C3,-2,-0.038,0.9,3,-4.8*,·,185*,218
CCCC1COC(Cn2cncn2)(c2ccc(C)cc2)O1 (stereo not given),-1,1.2,1,11,-13*,2.5,667,245
COc1ccc(S(=O)(=O)N2CCCC2C(=O)Nc2ccc(O)cc2)cc1 (stereo not given),0,-0.56,0.8,-14,0.088,-0.5,·,·
COCCCn1c(=S)[nH]c2ccc(N3CCOCC3)cc2c1=O,·,-0.33,0.9,·,-11*,0.17,656,237
SMILES,S1P3 agonist,M1 agonist,TNAP act DEA,S1P1 ag pot,M1 antag,D1 allo mod,M1 antag conf,mGluR4 antag
CCSc1nc2c(c(=O)n(C)c(=O)n2C)n1Cc1ccc(Cl)cc1,-1,0.44,0.9,8,-3.7*,1.7,410,225
C=C(C)COc1ccc2c(C)c(CC(=O)OC)c(=O)oc2c1C,-1,-1.2,1,·,-2*,0.3,641,225
O=C(CN1C(=O)CCC1=O)Nc1nc(-c2ccc(Cl)s2)cs1,0,0.25,·,14,-0.31,-0.75,·,·
COCCn1c(SCC(=O)Nc2ccc(S(=O)(=O)N3CCOCC3)cc2)nc2ccccc21,0,-0.34,0.9,7,-7.6*,-0.19,348*,270
O=C(c1ccccc1)N1CC(COc2ccccc2)OC(c2cccnc2)O1 (stereo not given),0,-1.2,1,-14,-4.3*,-0.8,677,246
COc1ccc2nc(NC(=O)CN3CCN(C)CC3)sc2c1,0,-0.074,0.9,9,0.24,-0.029,·,·
CN1CCCN(C(=O)Cc2c(Cl)cccc2Cl)c2nc3ccccc3nc21,1,-0.5,1,-73,0.19,3.7,·,·
Cn1c(=O)c2c(nc(SCCN3CCCCC3)n2Cc2ccc(Cl)cc2)n(C)c1=O,-4,-0.88,0.9,16,-7.8*,0.75,87*,248
O=C(COC(=O)C1c2ccccc2Oc2ccccc21)Nc1ccc2c(c1)OCO2,0,-1.2,0.9,17,-1.3,-0.78,·,·
COc1cccc(-c2cnc(NCc3cc(Cl)ccc3O)n2C)c1,0,-1.5,1,-5,-5.1*,-2.6,359*,185
COC(=O)C1=C(N)OC2=C(C(=O)CC(C)(C)C2)C1c1ccoc1 (stereo not given),0,-0.61,0.9,-5,-0.0099,-0.49,·,·
O=C(O)CN1CCN(Cc2ccc(F)cc2Cl)C1=O,0,-0.62,1,-11,-0.89,-0.57,·,·
Cc1ccc2[nH]c(=O)c(CN(CCN3CCOCC3)C(=O)Nc3ccccc3F)cc2c1,0,-1,1,-18,-0.51,-0.92,·,·
CN(C)CCCN1c2ccccc2Sc2ccc(C(F)(F)F)cc21,-2,-0.94,0.8,8,-15*,-5.3,24*,273
